Hits are enriched below; roughly 1.8% of the tested compounds scored in any of these assays.
M4 antag: antagonists of human muscarinic M4 receptor (CHRM4); CHO-hM4 cells, ACh EC80, Fluo-8 calcium fluorescence; P08173; inhibition, % at 3 µM; 360,000 tested, 0.73% active;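 active = inhibition above its plate's cutoff, the mean inhibition of sample wells plus 3 SD, cut at about 27% in these data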
Target sequence (P08173 whole entry, looked up): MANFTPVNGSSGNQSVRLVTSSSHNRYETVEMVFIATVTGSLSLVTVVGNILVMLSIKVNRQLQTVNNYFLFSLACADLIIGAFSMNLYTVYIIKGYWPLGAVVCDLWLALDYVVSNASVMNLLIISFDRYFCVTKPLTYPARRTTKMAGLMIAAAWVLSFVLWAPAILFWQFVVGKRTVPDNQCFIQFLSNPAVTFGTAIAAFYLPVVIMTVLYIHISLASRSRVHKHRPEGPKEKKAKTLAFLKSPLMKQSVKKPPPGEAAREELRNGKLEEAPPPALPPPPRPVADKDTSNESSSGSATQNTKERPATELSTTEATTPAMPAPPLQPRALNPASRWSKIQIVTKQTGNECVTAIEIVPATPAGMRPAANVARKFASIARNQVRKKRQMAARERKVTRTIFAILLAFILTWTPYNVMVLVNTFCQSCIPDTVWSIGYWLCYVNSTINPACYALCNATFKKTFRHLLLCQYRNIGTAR
M5 antag: antagonists of human muscarinic M5 receptor (CHRM5). CHO-hM5 cells, Fluo-8 calcium fluorescence, ACh EC80. inhibition, % at 3 µM. 360,000 tested, 0.59% active. AID 624040;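 active = inhibition above a per-plate cutoff, the mean of that plate's test compounds plus 3 SD, cut at about 27% in these data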
CHRM5 PAM: potentiates acetylcholine response at human M5 receptor; CHO-K1 hM5, Fluo-8 calcium, ACh EC20 PAM; 0% = ACh EC20, 100% = ACh EC100; 360,000 tested, 0.3% active; activation, % at 3 µM;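 active = activation above the run cutoff, the mean activation of all test compounds plus 3 SD, cut at about 18% in these data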
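Replicates: One well per compound, no replicates | System: Human M5 receptor in CHO-K1 cells | Benchmarks: Low control EC20 acetylcholine (0%), high control EC100 acetylcholine (100%) | Probe or stimulus: Acetylcholine, EC20 level | Times: Fluo-8 loading 80 min at 37 °C plus 30 min room temperature | Signal: Intracellular calcium via Fluo-8 fluorescence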
CHRM4 agonist: CHRM4 agonism in calcium assay; P08173; CHO-K1 hM4/Gqi5, Fluo-8 calcium fluorescence; vehicle 0%, full acetylcholine response 100%; activation, % at 3 µM; 360,000 tested, 0.14% active;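 active = activation above the run mean over all test wells plus 3 SD, cut at about 32% in these data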;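 also: peak over basal fluorescence ratio per well then scaled between controls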
M4 PAM: potentiates acetylcholine response at human M4 receptor; 360,000 tested, 0.4% active; AID 624126; P08173; activation, % at 3 µM; CHO-K1 hM4/Gqi5, Fluo-8 calcium fluorescence, ACh EC20; 0% = ACh EC20, 100% = maximal ACh;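 active = activation above its plate's cutoff, the mean activation of sample wells plus 3 SD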
M5 ag: CHRM5 agonism in calcium assay; AID 624037; CHO-K1 hM5 cells, Fluo-8 calcium fluorescence; 0% DMSO wells, 100% maximal acetylcholine response; 360,000 tested, 0.19% active; activation, % at 3 µM;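 active = activation above the run's mean over test compounds plus 3 SD, cut at about 23% in these data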;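 also: signal is peak over basal fluorescence ratio across the kinetic read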
Large screens that a line does not name were inactive.

O=C(CN1C(=O)CCC1=O)Nc1ccc(Br)cc1	none
Cn1c(=O)[nH]c(=O)c2c1nc(SCC(=O)O)n2CCOc1ccccc1	M4 antag 53.6
O=C1CCN(c2ccc([N+](=O)[O-])cc2F)CC1	none
O=C(O)c1cccc(NC(=O)c2ccccc2)c1	none
CCOC(=O)c1ccc(N(C(=O)c2cnccn2)C(C(=O)NC2CCCCC2)c2cn(C)nc2C)cc1 (stereo unspecified)	none
CCN(CC)C(=O)C1CCN(Cc2ccc(Br)cc2)CC1	M4 antag 32
COc1cccc(OC)c1OCCCCCCN1CCN(C)CC1	none
CCC(C)(C(=O)Nc1ccc(OC)cc1)N(C)C(=O)Cn1nnnc1N (stereo unspecified)	CHRM5 PAM 19
COc1ccc(SC[C@H](Cc2ccccc2)N2CC[C@@H](C(C)(C)C)CCC2=O)cc1	none
CCOC(=O)N1CCN(C(=O)c2ccc3c(c2)NC(=O)C(N2CCOCC2)S3)CC1 (stereo unspecified)	CHRM5 PAM 19.0
